Among the data in ChEMBL document CHEMBL1158603, “S-aryltriazole acyclonucleosides: synthesis and biological evaluation against hepatitis C virus” (Bioorg Med Chem Lett, 2010) are Activity values, retold here.

Active and inactive are the calls of the source. No cut-off for these calls is given here.

The assay relates to Hepatitis C virus. As to the kind of experiment: Antiviral activity against HCV infected in human HuH5.2 cells assessed as inhibition of subgenomic RNA replication after 4 days by Steady-Glo luciferase assay. In kind it is functional, organism-based. The note with it: Hepacivirus hominis. An outline of the steps: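 Huh-5-2 replicon cells seeded at 5000/well in complete DMEM with 250 µg/mL G418, grown 24 h at 37 °C (5% CO2). Medium then replaced by threefold serial dilutions of compound in complete DMEM without G418. After 4 days at 37 °C, medium removed and luciferase activity read by luminescence.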
In the case of `COC(=O)c1nc(Sc2ccccc2C)n(COCCOC(C)=O)n1`, the result was inactive.

In the case of `COc1cccc(Sc2nc(C(N)=O)nn2COCCO)c1`, the result was inactive.

Regarding `NC(=O)c1nc(Sc2ccc(Cl)cc2)n(COCCO)n1`, the outcome was inactive.

`COC(=O)c1nc(Sc2ccccc2OC)n(COCCOC(C)=O)n1`: the result was inactive.

Take `NC(=O)c1nc(Sc2ccc3ccccc3c2)n(COCCO)n1`: the result was inactive.

In the case of `NC(=O)c1nc(Sc2cccc(C(F)(F)F)c2)n(COCCO)n1`, the outcome was inactive.

Regarding `COC(=O)c1nc(Sc2ccc(Cl)cc2)n(COCCOC(C)=O)n1`, the outcome was inactive.

In the case of `Cc1ccc(Sc2nc(C(N)=O)nn2COCCO)cc1`, the result was inactive.

As to `CC(C)(C)c1ccc(Sc2nc(C(N)=O)nn2COCCO)cc1`, the outcome was inactive.

`NC(=O)c1nc(Sc2ccccc2F)n(COCCO)n1`: the outcome was inactive.

On to `CCCSc1nc(C(=O)OC)nn1COCCOC(C)=O`, for which the outcome was inactive.

As for `NC(=O)c1nc(Sc2ccc(C(F)(F)F)cc2)n(COCCO)n1`, the outcome was inactive.

For `COC(=O)c1nc(Sc2cccc(C(F)(F)F)c2)n(COCCOC(C)=O)n1`, the result was inactive.

Consider `COc1ccccc1Sc1nc(C(N)=O)nn1COCCO`, for which the result was inactive.

Consider `COC(=O)c1nc(Sc2ccc(OC)cc2)n(COCCOC(C)=O)n1`, for which the outcome was inactive.

Take `COC(=O)c1nc(Sc2cccc(F)c2)n(COCCOC(C)=O)n1`: the outcome was inactive.

As for `NC(=O)c1nc(Sc2ccccc2)n(COCCO)n1`, the outcome was inactive.

Consider `COC(=O)c1nc(Sc2cccc(OC)c2)n(COCCOC(C)=O)n1`, for which the outcome was inactive.

In the case of `NC(=O)c1nc(Sc2cccc(F)c2)n(COCCO)n1`, the result was inactive.

In the case of `COC(=O)c1nc(Sc2ccc(F)cc2)n(COCCOC(C)=O)n1`, the outcome was inactive.

Consider `Cc1cccc(Sc2nc(C(N)=O)nn2COCCO)c1`, for which the outcome was inactive.

As for `COC(=O)c1nc(Sc2ccccc2C(F)(F)F)n(COCCOC(C)=O)n1`, the result was inactive.

With `NC(=O)c1nc(Sc2ccc(F)cc2)n(COCCO)n1`, the outcome was inactive.

Consider `COc1ccc(Sc2nc(C(N)=O)nn2COCCO)cc1`, for which the result was inactive.

With `COC(=O)c1nc(Sc2ccc3ccccc3c2)n(COCCOC(C)=O)n1`, the result was inactive.

As for `COC(=O)c1nc(Sc2ccc(C(F)(F)F)cc2)n(COCCOC(C)=O)n1`, the outcome was inactive.

In the case of `COC(=O)c1nc(Sc2ccc(C)cc2)n(COCCOC(C)=O)n1`, the result was inactive.

In the case of `COC(=O)c1nc(Sc2cccc(C)c2)n(COCCOC(C)=O)n1`, the outcome was inactive.

With `COC(=O)c1nc(Sc2ccccc2)n(COCCOC(C)=O)n1`, the result was inactive.

Turning to `Cc1ccccc1Sc1nc(C(N)=O)nn1COCCO`, the result was inactive.

As to `NC(=O)c1nc(SCc2cccc(C(F)(F)F)c2)n(COCCO)n1`, the outcome was inactive.

On to `COC(=O)c1nc(Sc2ccccc2F)n(COCCOC(C)=O)n1`, for which the outcome was inactive.

For the molecule `COC(=O)c1nc(SCc2cccc(C(F)(F)F)c2)n(COCCOC(C)=O)n1`, the outcome was inactive.

For the molecule `COC(=O)c1nc(Sc2ccc(C(C)(C)C)cc2)n(COCCOC(C)=O)n1`, the result was inactive.

Regarding `NC(=O)c1nc(Sc2ccccc2C(F)(F)F)n(COCCO)n1`, the outcome was inactive.
